Common to all, as to format: functional
Assay [1] deals with P388. The assay is described as follows: Cytotoxicity against mouse P388 cells after 72 hrs by MTT assay. A digest of the protocol: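 P-388D1 murine leukemia cells (ATCC CCL 46) were incubated 72 h with a two-fold dilution series of sample. Growth was read by MTT tetrazolium staining absorbance. The concentration giving 50% of solvent-control growth was determined. Values are means of replicates. Mitomycin C at 0.06 μg/mL served as positive control.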

Assay [2] is described as follows: Cytotoxicity against human NCI60 cells.
The next assay concerns CCRF-CEM. In words: Cytotoxicity against human CCRF-CEM cells.
Another assay relates to NCI-H522. In words: Cytotoxicity against human NCI-H522 cells.
Assay [3] deals with P388. In words: Cytotoxicity against mouse P388 cells at 0.06 ug/mL after 72 hrs by MTT assay. To be noted: P388, 72 h, read-out: GI. A digest of the protocol: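 Mitomycin C positive control at 0.06 μg/mL on P-388D1 murine leukemia cells (ATCC CCL 46), 72 h incubation. Growth was read by MTT tetrazolium absorbance and expressed as percent inhibition relative to a solvent control.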

Where [4] appears, read: Mus musculus, P388, 72 h, read-out: GI50.

Each structure is given as a SMILES string. ≈ marks a conversion by molar mass, not a printed value. Where only a bound is given, the exact number is not on record here.

For the molecule `C[C@@H]1CC[C@@]2(C)[C@H](C)/C(=C\COC(=O)/C=C/c3ccc(O)c(O)c3)CC[C@@]12C` [NAVICULYL CAFFEATE], the concentration for 50% growth inhibition (GI50) in the assay with P388 [1] was determined as 1.1 µg/mL (≈ 2.86 µM); in the assay on P388 [1] (setting [4]), 0.8 µg/mL (≈ 2.08 µM); in assay [2] it was 2.5 µg/mL (≈ 6.5 µM); in the assay on CCRF-CEM, 0.4 µg/mL (≈ 1.04 µM); in the assay on NCI-H522, 0.5 µg/mL (≈ 1.3 µM). `O=C(O)/C=C/c1ccc(O)c(O)c1` [CAFFEIC ACID]: the GI50 in the assay with P388 [1] (setting [4]) is above 25 µg/mL. The same measure, in the same setting: the figure for `O=C(/C=C/c1ccc(O)c(O)c1)O[C@H](C(=O)O)[C@H](OC(=O)/C=C/c1ccc(O)c(O)c1)C(=O)O` [CHICORIC ACID] is above 25 µg/mL; for `C[C@@H]1CC[C@@]2(C)[C@H](C)/C(=C/CO)CC[C@@]12C` [NAVICULOL] it is above 25 µg/mL. As for `CO[C@@]12[C@H](COC(N)=O)C3=C(C(=O)C(C)=C(N)C3=O)N1C[C@@H]1N[C@@H]12` [MITOMYCIN], the inhibition of growth at 0.06 µg/mL in the assay with P388 [3] was 43%. For the molecule `CC(C)=CCOC(=O)/C=C/c1ccc(O)c(O)c1` [PRENYL CAFFEATE], the 50% growth inhibitory concentration (GI50) in the assay with P388 [1] (setting [4]) turned out to be 6.9 µg/mL (≈ 27.8 µM). On the same count and under the same terms, then `C=C1CCC2CC1C(C)(C)CC(OC(=O)/C=C/c1ccc(O)c(O)c1)/C=C\2C` (stereo unspecified) [BAZZANENEYL CAFFEATE], with 0.9 µg/mL (≈ 2.35 µM).
